# Keap1 Nrf2 FP: Keap1-Nrf2 (human) interaction inhibition; Q14145; Keap1 Kelch-Nrf2 peptide fluorescence polarization, 1536-well; AID 504523; 0.15% of 340,000 active; inhibition, % at 9.4 µM; in the data active means inhibition above about 12%; inconclusive means no clear call, values can overlap the other calls; inactive means below about 7.3%;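 further: human Keap1 Kelch domain with fluorescein labeled Nrf2 9mer peptide probe; higher means more block of Keap1 binding to Nrf2 peptide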
# Target sequence (Q14145 whole entry, looked up, the tested form may be a part): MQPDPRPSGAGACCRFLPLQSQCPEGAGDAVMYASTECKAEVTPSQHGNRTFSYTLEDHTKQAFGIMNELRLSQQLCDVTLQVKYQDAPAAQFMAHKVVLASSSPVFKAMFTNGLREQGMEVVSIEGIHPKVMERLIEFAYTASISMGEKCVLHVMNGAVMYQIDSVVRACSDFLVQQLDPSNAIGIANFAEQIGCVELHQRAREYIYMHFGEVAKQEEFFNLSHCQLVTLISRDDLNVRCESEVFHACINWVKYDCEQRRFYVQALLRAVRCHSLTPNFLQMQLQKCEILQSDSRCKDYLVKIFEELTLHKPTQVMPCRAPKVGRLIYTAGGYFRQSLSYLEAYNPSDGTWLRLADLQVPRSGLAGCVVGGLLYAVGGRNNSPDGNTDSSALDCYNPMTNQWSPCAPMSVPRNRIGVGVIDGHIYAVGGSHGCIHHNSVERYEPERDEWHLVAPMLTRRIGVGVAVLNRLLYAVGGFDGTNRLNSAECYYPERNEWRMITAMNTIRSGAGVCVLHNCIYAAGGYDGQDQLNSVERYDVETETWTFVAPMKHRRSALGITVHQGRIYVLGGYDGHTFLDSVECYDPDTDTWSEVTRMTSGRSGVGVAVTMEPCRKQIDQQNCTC
# EBV gp42 block: blocks Epstein-Barr virus glycoprotein 42 binding; Q1HVG2; Fluorescence polarization binding assay, mP read-out; inhibition, % (tested at 21.74 µM); 0.42% of 220,000 active; AID 1085; in the data active means inhibition above about 50%
# GRK2 inh: human GRK2 inhibition via aptamer displacement; inhibition of aptamer binding, % at 10 µM; 0.59% of 330,000 active; AID 488847; bead flow cytometry, FAM-aptamer displacement from GRK2; P25098;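 active means inhibition of aptamer binding above 40%, roughly 3 SD of noise, on plates passing a quality check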;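 further: median bead fluorescence of bound FAM aptamer so fluorescent compounds give negative values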
# T cell HTS: modulates CD8 T cell binding to vesicles | 2C CD8+ T cell-vesicle binding, flow cytometry; active compounds read low | 0.068% of 330,000 active | response (vesicle binding), % at 7 µM;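 active means response, share of CD8 T cells binding vesicles, and their 90th percentile fluorescence all below set limits, cut at about 80% in these data, passing the limit was not always enough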;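 further: values below 100% mean blocked vesicle binding to the CD8+ T cells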
#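 Material: murine 2C transgenic CD8+ T lymphocytes / Also added: QL9-peptide-loaded Drosophila micro-vesicles bearing Ld, ICAM-1 and B7-1 / Schedule: binding step 1.5 h, 37 °C, antibody labelling 20 min, ice / Signal: flow cytometry, PE anti-B7-1 (FL2) versus Alexa647 anti-CD8 (FL8), PFA-fixed / Evaluation: percent CD8+ FL2 mean versus row control / Benchmarks: naked versus QL9-loaded vesicles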
# LANA DNA inh: KSHV C-LANA DNA binding inhibition | MBP-C-LANA/FAM-LBS DNA binding, fluorescence polarization | inhibition, % at 9 µM | 0.078% of 340,000 active;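 active means highest replicate inhibition at or above 60% at 9 µM, even if other replicates fall short; inactive means all replicates below 60% inhibition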
# MEX-5 binding: C. elegans MEX-5 TCR-2 RNA binding activity | activity score (negative = inhibition of binding), % at 10 µM | MEX-5/FITC-TCR2 RNA binding, fluorescence polarization; active compounds read low | AID 1832 | 0.38% of 300,000 active | Q9XUB2;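 active means inhibition past about -25% in most replicates, and total fluorescence under double the plate's negative control median, limit read from the data; inconclusive means replicates evenly split on the limit, or fluorescence at least double controls; inactive means too little inhibition in most replicates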
# Numbers stand for hits; – = inactive; ? = inconclusive; · = no result given; ! = repeats disagree. This is a sample that favours compounds with a hit; in the whole collection about 1.3% have one here.
SMILES,Keap1 Nrf2 FP,EBV gp42 block,GRK2 inh,T cell HTS,LANA DNA inh,MEX-5 binding
CC(C)[C@H]1C(=O)N2CCC[C@H]2[C@]2(O)O[C@](NC(=O)[C@@H]3C=C4c5cccc6[nH]cc(c56)C[C@H]4N(C)C3)(C(C)C)C(=O)N12,15,112,–,–,–,·
Cn1cccc1/C=C1\C(=O)NC(=O)N(CCC2=CCCCC2)C1=O,–,–,·,·,–,-37
CCN1CCN(c2nc3ccccc3s2)CC1,–,–,–,–,–,–
Cc1ccc(N2C(=O)NC(=O)/C(=C\c3ccc([N+](=O)[O-])o3)C2=O)cc1,·,–,–,–,·,-68
CC(C)[C@@]1(NC(=O)[C@@H]2C[C@@H]3c4cccc5[nH]cc(c45)C[C@H]3N(C)C2)O[C@@]2(O)[C@@H]3CCCN3C(=O)[C@H](Cc3ccccc3)N2C1=O,–,–,–,–,–,–
O=c1[nH]c(=O)n(-c2ccc(Br)cc2)c(O)c1C=NCCN1CCCCC1,–,–,–,–,–,-40
O=C(O)Cn1cc(/C=C2\C(=O)NC(=O)N(c3ccc(F)cc3)C2=O)c2ccccc21,·,·,–,–,·,-42
Cn1cc(C=C(C#N)C#N)c2ccccc21,53,–,–,–,–,–
CC(C)[C@@]1(NC(=O)[C@@H]2C=C3c4cccc5[nH]cc(c45)C[C@H]3N(C)C2)O[C@@]2(O)[C@@H]3CCCN3C(=O)[C@H](Cc3ccccc3)N2C1=O,·,112,·,·,·,·
COC(=O)C1=C(c2cccc(C#N)c2)C[C@@H]2CC[C@H]1N2C(=O)NC1Cc2ccccc2C1,–,·,–,–,–,·
FC(F)=C(F)CCSc1ncn[nH]1,–,–,–,–,–,–
CC(C)C[C@H]1C(=O)N2CCCC2[C@]2(O)O[C@](NC(=O)[C@@H]3C=C4c5cccc6[nH]cc(c56)CC4N(C)C3)(C(C)C)C(=O)N12 (stereo not given in full),16,97,–,–,–,–
O=c1[nH]c(O)c(C=Nc2ccccc2Sc2ccccc2)c(=O)[nH]1,–,–,–,–,–,–
COCCCNC(=O)Cn1cc(/C=C2\C(=O)NC(=O)N(c3ccccc3F)C2=O)c2ccccc21,–,·,–,–,–,?
COC(=O)C1C2CC[C@@H](CC1OC(=O)c1ccccc1)N2 (stereo not given in full),–,·,–,–,–,·
CN1C(=O)/C(=C/c2cccn2-c2ccc3ccccc3c2)C(=O)NC1=S,–,–,–,–,–,–
COc1ccc(N2C(=O)NC(=O)/C(=C/c3ccc(N4CCOCC4)cc3)C2=O)cc1,·,–,–,–,·,–
COCCNC(=O)Cn1cc(/C=C2\C(=O)NC(=O)N(c3ccccc3F)C2=O)c2ccccc21,–,·,–,–,–,-86
Cn1cccc1/C=C1/C(=O)NC(=O)N(C(C)(C)C)C1=O,–,–,–,–,–,·
Cn1cccc1/C=C1\C(=O)NC(=O)N(Cc2ccccc2Cl)C1=O,–,58,·,·,–,·
COC(=O)Cn1cc(C(=O)c2ccccc2F)c2ccccc21,–,·,–,–,–,–
O=C1NC(=S)N(Cc2ccco2)C(=O)/C1=C\c1cccs1,·,72,·,·,·,·
COc1ccc(SCC2CN(C)CCC2c2ccc(F)cc2)cc1 (stereo not given),–,·,–,–,–,–
CN(C(=O)COC(=O)c1cn(C)c2ccccc12)C1CCCCC1,–,·,–,–,–,·
C=CCN1C(=O)/C(=C/c2cccs2)C(=O)NC1=S,–,–,–,–,–,–
SMILES,Keap1 Nrf2 FP,EBV gp42 block,GRK2 inh,T cell HTS,LANA DNA inh,MEX-5 binding
S=C=Nc1cccc(C2(N3CCCCC3)CCCCC2)c1,–,·,–,–,–,·
COc1cc(OC)c(OC)cc1/C=C1/C(=O)NC(=O)N(Cc2ccccc2)C1=O,–,–,–,–,–,–
O=S(=O)(c1ccc(Cl)cc1)N1CC1c1ccccc1 (stereo not given),–,–,–,–,–,–
CCOc1cc(C=C2C(=O)NC(=S)NC2=O)ccc1O,12,·,·,·,–,·
CCOc1ccc2oc(C(=O)NN3C(C)CCCC3C)c(C)c2c1 (stereo not given),–,–,–,–,–,–
COc1cccc(N2C(=O)NC(=O)/C(=C/c3ccc4c(c3)Cc3ccccc3-4)C2=O)c1,–,–,–,–,–,-43
CCCCCCn1c(O)c(/C=N/N2CCCCCC2)c(=O)[nH]c1=O,–,–,–,–,–,–
O=C(NC(=S)N1C[C@H]2C[C@H](C1)c1cccc(=O)n1C2)c1ccc(Cl)cc1Cl,–,·,–,–,–,–
N#Cc1ccc(Cn2cc(C=O)c3ccccc32)cc1,–,·,·,–,–,–
COc1ccc(CC(=O)N(C)C2CCCN(Cc3ccccc3F)C2)cc1OC (stereo not given),–,·,–,–,–,–
NC(=O)Cn1cc(C=C2C(=O)NC(=O)NC2=O)c2ccccc21,–,·,–,–,–,-74
CC1CCC(NC(=O)CNC(=S)N2CC3CC(C2)c2cccc(=O)n2C3)CC1 (stereo not given),–,·,–,–,–,–
O=C(O)c1cccc(N=Nc2c(O)[nH]c(=O)[nH]c2=O)c1,–,–,–,47,–,–
COC(=O)Cn1cc(/C=C2\C(=O)NC(=O)N(c3ccc(OC)cc3)C2=O)c2ccccc21,–,·,–,–,–,-54
N#CC(C#N)=Cc1ccc(N2CCOCC2)cc1,–,–,–,–,–,-27
O=C1NC(=S)N(c2ccc(F)cc2)C(=O)/C1=C/c1ccccc1O,–,·,–,–,–,–
COC(=O)C(O)(c1cn(C)c2ccccc12)C(F)(F)F (stereo not given),–,–,–,–,–,–
CCOCCCNC(=O)CN1C2CCC1CC(O)(c1ccc(OC)cc1)C2 (stereo not given),–,–,–,–,–,–
Cc1ccsc1-c1nc(CSCC(=O)N2CCC3(CC2)OCCO3)c(C)o1,–,–,–,–,–,–
CN1CCC2(CC1)C(C#N)=C(N)NC(S)=C2C#N,–,–,–,–,–,-43!
Clc1ccc(COC(Cn2ccnc2)c2ccc(Cl)cc2Cl)c(Cl)c1 (stereo not given),–,–,–,0.0!,–,–
COc1ccc(N2C(=O)NC(=O)/C(=C\c3cn(CC(=O)N4CCOCC4)c4ccccc34)C2=O)c(OC)c1,–,·,–,–,–,–
Cc1cc(/C=C2\C(=O)NC(=O)N(Cc3ccccc3)C2=O)c(C)n1C1CC1,–,–,–,–,–,-58
COC(=O)Cn1cc(C=C2C(=O)NC(=O)NC2=O)c2ccccc21,?,·,–,–,–,-27
CN1CCN(c2ncc(C=O)s2)CC1,–,–,–,–,–,–
O=c1[nH]c(O)c(C=Nc2ccccc2[N+](=O)[O-])c(=O)[nH]1,·,–,58,–,·,–
CN1C(=O)/C(=C\N2CCc3ccccc32)C(=O)NC1=S,–,90,–,–,–,–
CN1Cc2c(c(C#N)c(N)n(C)c2=S)CC1(C)C,16,52,–,–,–,-48

# Screens (PubChem)
